# Compound activity (PubChem BioAssay)
# PP5 primary: PP5 (human) phosphatase inhibition | inhibition, % at 6.7 µM | P53041 | actives 0.18% (n = 320,000) | purified PP5c, OMFP substrate fluorescence | AID 1987;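 active = inhibition above the campaign's mean inhibition across all tested compounds plus 3 SD, cut at about 9.5% in these data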;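 also: 0% = DMSO only and 100% = 100 µM cantharidin control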
# UBC13 inh: blocks human UBC13 polyubiquitin chain formation; inhibition, % at 20 µM; actives 0.47% (n = 330,000); TR-FRET; AID 485273; in the data active = inhibition above about 45%, passing the limit was not always enough
# PREPL inhibitor: human PREPL enzyme inhibition; actives 0.68% (n = 320,000); Q4J6C6; inhibition, % at 5.96 µM; recombinant PREPL, fluorescence polarization activity-based probe; AID 2751; in the data active = inhibition above about 43%;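 also: 0% = enzyme with DMSO and 100% = wells lacking enzyme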
# Target sequence (Q4J6C6 whole entry, looked up): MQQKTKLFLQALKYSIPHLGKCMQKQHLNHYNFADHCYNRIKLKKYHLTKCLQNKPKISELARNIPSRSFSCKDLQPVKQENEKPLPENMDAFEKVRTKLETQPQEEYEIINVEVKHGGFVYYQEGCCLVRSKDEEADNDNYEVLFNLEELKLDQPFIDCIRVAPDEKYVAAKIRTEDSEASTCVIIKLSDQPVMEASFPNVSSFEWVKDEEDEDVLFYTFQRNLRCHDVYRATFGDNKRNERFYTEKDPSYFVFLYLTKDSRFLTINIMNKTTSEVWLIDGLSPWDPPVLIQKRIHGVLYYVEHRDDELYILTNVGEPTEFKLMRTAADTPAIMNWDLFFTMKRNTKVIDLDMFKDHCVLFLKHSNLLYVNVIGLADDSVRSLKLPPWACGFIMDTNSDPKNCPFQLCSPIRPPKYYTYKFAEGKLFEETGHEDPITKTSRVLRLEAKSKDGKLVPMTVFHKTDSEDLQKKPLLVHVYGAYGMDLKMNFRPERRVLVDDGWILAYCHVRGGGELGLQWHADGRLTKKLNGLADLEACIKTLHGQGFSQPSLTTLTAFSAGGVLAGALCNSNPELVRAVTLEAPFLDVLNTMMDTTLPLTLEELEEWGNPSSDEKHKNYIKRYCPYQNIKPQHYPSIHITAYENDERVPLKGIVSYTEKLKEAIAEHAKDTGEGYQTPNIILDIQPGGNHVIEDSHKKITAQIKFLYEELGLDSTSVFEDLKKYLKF
# CTSL1 counter: blocks F. hepatica cathepsin L1 in PFM18AAP counter-screen; actives 0.49% (n = 300,000); AID 1906; recombinant F. hepatica cathepsin L1, Z-Leu-Arg-MCA fluorescence; inhibition, % at 5.96 µM;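 active = inhibition above the mean of all tested compounds plus 3 SD, set per screening campaign, cut at about 17% in these data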;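 also: 0% = plate median of test compound wells and 100% = 1 µM Z-Phe-Ala-diazomethylketone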
# PP1 counter: counter-screen for PP5 inhibitors: inhibitors of human PP1-alpha; P62136; purified PP1alpha, OMFP fluorescence; inhibition, % at 6.7 µM; actives 0.9% (n = 320,000); AID 2235;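 active = inhibition above the mean inhibition of all tested compounds plus 3 SD, computed separately for each screening campaign, cut at about 15% in these data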
# UCH37 inh: inhibitors of human deubiquitinating enzyme UCH37; purified proteasome/UCH37, Ub-AMC cleavage fluorescence; inhibition, % (test concentration not listed); actives 0.33% (n = 330,000); Q9Y5K5;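 active = mean inhibition over replicate wells above about 20%, limit read from the data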;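 also: 0% = compound-free wells with enzyme and 100% = wells lacking proteasome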
#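 Reagent: Ub-AMC substrate; assay system: Proteasome-associated human UCH37 deubiquitinase; controls: no-proteasome and no-compound wells; read-out: % inhibition of Ub-AMC cleavage fluorescence; timing: 30 min preincubation with enzyme, 25 min cleavage at room temperature; signal: AMC fluorescence from Ub-AMC cleavage, excitation 355 nm, emission 460 nm; buffer or medium: Tris-HCl pH 7.4 plus ovalbumin, ATP-MgCl2, DTT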
# PP1 confirm: confirmation of human PP1 phosphatase inhibitors | shares compounds with PP1 counter | purified PP1alpha, OMFP substrate fluorescence | inhibition, % at 6.7 µM | actives 52% (n = 1,900) | AID 2358;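 active = mean PP1 inhibition above a set limit taken from the earlier primary screen, cut at about 15% in these data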
# PP5 counter: counter-screen for PP1 inhibitors: human PP5 phosphatase inhibition | inhibition, % at 6.7 µM | shares compounds with PP1 counter | purified PP5c, OMFP fluorescence | actives 4% (n = 1,900);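 active = mean PP5 inhibition over triplicate wells above about 9.5% taken from the earlier PP1 screen, limit read from the data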
# * marks the source's active call; other numbers are inactive results; / = no result given. The list is not random: actives were taken first. Their share in the collection is about 2.3%.
SMILES,PP5 primary,UBC13 inh,PREPL inhibitor,CTSL1 counter,PP1 counter,UCH37 inh,PP1 confirm,PP5 counter
O=C(/C=C/c1cn(-c2ccccc2)nc1-c1ccccc1)Nc1ccc(C(=O)O)cc1,4.1,13.9,-14.7,7.7,19.2*,5.4,9.2,4.0
CC(C)CC(C(=O)NC1CCCC1)N(Cc1cccs1)C(=O)c1snc(C(N)=O)c1N (stereo not drawn),0.2,24.6,7.3,1.8,-1.5,-13.5,/,/
N#Cc1nc(-c2ccco2)oc1N1CCN(c2ccccc2)CC1,-0.9,1.8,38.8,-0.2,0.6,-6.1,/,/
C=CCc1ccccc1OCC(O)CN1CCN(C(=O)OCC)CC1 (stereo not drawn),-1.0,1.1,7.9,1.6,-4.5,0.0,/,/
CCOc1ccc(-c2cc(C(=O)NCCCn3ccnc3)c3cc(Br)ccc3n2)cc1,3.6,3.4,-3.3,2.5,21.0*,/,5.6,1.2
CCCCC(=O)NC(c1ccccc1Cl)c1ccc2cccnc2c1O (stereo not drawn),3.0,-4.5,-1.5,-2.5,27.4*,/,19.3*,-3.9
O=C(O)c1cc(-c2ccccc2)n(-c2ccc(Cl)cc2)n1,-0.3,-0.8,6.2,3.7,23.9*,2.0,30.6*,2.5
O=C(NN=Cc1[nH]c2ccccc2c1Cl)c1cccc(Br)c1,/,/,/,/,/,-204.1,/,/
COc1ccccc1/C=C/c1ccc2cccc(O)c2n1,1.5,-12.5,2.0,1.1,22.9*,1.2,14.7,-1.3
CCOC(=O)NC(=O)C(C#N)=NNc1cccc(Cl)c1,/,/,/,/,/,10.3,/,/
CCN(c1ccccc1)S(=O)(=O)c1ccc(C(=O)Nc2nnc(CSC)o2)cc1,3.5,-12.5,13.4,4.5,38.5*,1.2,27.5*,2.0
N/C(=N/OC(=O)c1cccc([N+](=O)[O-])c1)c1cccc([N+](=O)[O-])c1,0.5,1.2,10.7,1.7,-6.1,/,/,/
CCN(CC)CCCNc1nc2cc(OC)c(OC)cc2c2nc(-c3cccnc3)nn12,1.8,20.2,12.0,3.3,1.6,10.6,/,/
CN(C)CCCN(C(=O)c1ccc(Br)s1)c1nc2cc3c(cc2s1)OCCO3,1.4,32.0,6.5,0.3,0.8,1.6,/,/
COc1ccccc1NS(=O)(=O)c1cccc(C(=O)NNC(=O)c2ccc(O)c(Cl)c2)c1,-1.0,0.1,-0.5,1.0,-3.1,1.9,/,/
Fc1ccccc1COc1ccc(C=Nn2cnnc2)cc1,/,/,/,/,/,1.8,/,/
CN(C)CCCN(C(=O)c1ccc(S(=O)(=O)N(C)C2CCCCC2)cc1)c1nc2ccc(F)cc2s1,0.2,27.4,27.7,1.8,-0.8,1.4,/,/
COc1ccc(S(=O)(=O)c2c(N)n(Cc3ccco3)c3nc4ccccc4nc23)cc1,-2.1,0.1,10.2,4.2,19.3*,-93.3,9.5,0.3
COc1cc(NC(=O)CC(C)=NNC(=O)c2cccs2)c(OC)cc1Cl,/,/,/,/,/,5.2,/,/
O=C(O)C1CCN(C(=O)c2ccccc2Cl)CC1,-0.6,9.1,4.9,-3.1,0.0,4.6,/,/
C=CCNC(=S)NN=Cc1ccc(N(CC)Cc2ccccc2)cc1,/,/,/,/,/,-67.9,/,/
COCc1nnc(NC(=O)c2ccc(S(=O)(=O)N(C)c3ccccc3)cc2)o1,3.0,-8.5,18.4,-2.2,22.0*,5.0,5.7,-2.6
CNC(=O)/C(C#N)=C/c1ccc(-c2ccccc2[N+](=O)[O-])o1,-0.4,-13.4,8.7,5.6,-2.2,7.8,/,/
CN(C)C=NS(=O)(=O)c1ccc(Cl)cc1,/,/,/,/,/,-0.4,/,/
O=C(O)c1cc(NN=Cc2cccc3ccccc23)ccc1Cl,/,/,/,/,/,0.2,/,/
SMILES,PP5 primary,UBC13 inh,PREPL inhibitor,CTSL1 counter,PP1 counter,UCH37 inh,PP1 confirm,PP5 counter
CSc1nc(NCCOCCO)c2sc3nc(-c4ccco4)c4c(c3c2n1)CCC4,1.4,21.3,5.0,17.4*,44.9*,-32.4,25.3*,-0.5
CCn1c(SCC(=O)Nc2oc(-c3ccccc3)c(-c3ccccc3)c2C#N)nnc1-c1ccco1,1.0,-11.8,8.0,1.3,18.0*,-0.5,9.9,-0.7
O=C(O)C1C2CCC(O2)C1C(=O)Nc1ccc(Cl)cc1F (stereo not drawn),69.2*,-2.8,5.1,-1.4,67.0*,/,25.8*,33.5*
Cc1ccc2nc(N3C(=O)C(O)=C(C(=O)c4ccc(C)o4)C3c3ccc(O)cc3)sc2c1 (stereo not drawn),0.1,-24.1,42.9,/,30.2*,2.6,21.4*,0.9
O=C(Nc1nnc(-c2ccco2)o1)c1ccc(Cl)s1,-2.3,-29.0,-2.7,6.6,17.5*,7.9,3.2,-2.3
Oc1cccc2ccc(/C=C/c3ccccc3Cl)nc12,1.0,-21.6,-8.5,5.0,19.4*,-2.1,11.1,-0.5
O=C(O)c1ccccc1C(=O)N1CCN(Cc2ccc3c(c2)OCO3)CC1,/,4.1,/,/,/,0.2,/,/
COc1ccc(O)c(C=c2sc3nc4cc(C)c(C)cc4n3c2=O)c1,/,/,/,/,/,1.3,/,/
Cc1ccc(-n2c(C)cc(C(=O)COC(=O)c3ccc[nH]c3=O)c2C)cc1C,-0.3,-4.6,-2.4,0.7,20.8*,5.5,16.2*,-4.7
COc1ccc(C=NN2CCN(C)CC2)cc1O,/,/,/,/,/,1.7,/,/
Cc1nn(-c2ccccc2)c(C)c1C=NNC(=O)CSc1nnc(-c2ccccc2)n1-c1ccc(Cl)cc1,/,/,/,/,/,-0.1,/,/
COC(=O)C1=C(CSc2nc3c(cc2C#N)CN(C)CC3)OC(N)=C(C#N)C1c1ccc(F)cc1 (stereo not drawn),4.6,-28.9,17.7,2.7,18.5*,-27.3,4.7,5.1
CC=NN(c1ccccc1)c1ccccc1,/,/,/,/,/,2.9,/,/
CCCCN(CCCC)S(=O)(=O)c1ccc(C(=O)Nc2nnc(CSC)o2)cc1,-0.1,-21.7,19.5,4.1,27.3*,0.3,29.3*,7.2
N#CCC(=O)N/N=C/c1ccc(N2N=C(c3ccccc3)CC2c2ccccc2)cc1 (stereo not drawn),7.7,-0.6,19.6,1.6,24.7*,/,17.4*,-0.1
CCOc1ccc2nc(NC3=NC(c4ccc(OC)cc4)CC(=O)N3)nc(C)c2c1 (stereo not drawn),3.7,21.5,10.5,-6.5,38.6*,-3.9,11.3,-1.6
Cc1cc(-c2n[nH]c(=S)n2N=Cc2cccc([N+](=O)[O-])c2)n[nH]1,/,/,/,/,/,1.2,/,/
CCCCN(C)S(=O)(=O)c1ccc(C(=O)Nc2nnc(-c3cccs3)o2)cc1,4.6,-38.2,-4.1,1.9,32.7*,7.6,19.5*,-0.2
CC(=NNC(=O)Cc1ccc(Br)cc1)c1cccnc1,/,/,/,/,/,0.0,/,/
Nc1ncc(S(=O)(=O)c2ccc(Cl)cc2)c(N)n1,0.8,14.5,7.3,-0.1,-3.0,1.9,/,/
